Screening data as filed in PubChem.
MC4R barr agon: agonists of human melanocortin 4 receptor (MC4R) beta-arrestin; 360,000 tested, 0.98% active; U2OS MC4R beta-arrestin complementation, luminescence; percent of melanotan II response, DMSO zero; P32245; activation, % at 8.9 µM; AID 540308;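 active = activation above a per-plate cutoff, the mean activation of sample wells on that plate plus 3 SD, cut at about 8% in these data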
MC4R antagonist: antagonists of human melanocortin 4 receptor (MC4R) | P32245 | inhibition, % at 6.5 µM | AID 540295 | MC4R-expressing cells, MTII-stimulated cAMP, LANCE TR-FRET | 360,000 tested, 0.48% active;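 active = inhibition above its plate's cutoff, the mean of tested wells on that plate plus 3 SD, cut at about 29% in these data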
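System: U2OS cells stably expressing human melanocortin 4 receptor (MC4R). Reagent: Melanotan II challenge after compound preincubation. Doses: 6.5 µM. Times: 30-min compound, 1-h challenge, 1-h detection, room temperature. Measured by: TR-FRET with Eu-cAMP and labeled anti-cAMP, 671 nm. Replicates: singlicate.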
MsrA inh: bovine MsrA inhibition; inhibition, % at 15.5 µM; 360,000 tested, 0.75% active; purified bovine MsrA, absorbance read-out; in the data active = inhibition above about 4.5%
MsrA act: activates bovine MsrA enzyme; purified bovine MsrA, absorbance read-out; activation, % at 10.6 µM; 360,000 tested, 0.3% active; AID 602163; in the data active = activation above about 7.5%
MC4R barr ag: human MC4R beta-arrestin agonism confirmation. AID 602192. 2,400 tested, 31% active. U2OS MC4R beta-arrestin recruitment, luminescence; scaled DMSO 0%, Melanotan II 100%. shares compounds with MC4R barr agon. activation, % at 8.9 µM;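 active = mean activation across replicates above the hit cutoff set in the earlier primary screen, cut at about 8% in these data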
MOR-DOR barr ag: OPRM1-OPRD1 heterodimer agonism counter-screen; activation, % at 9.2 µM; shares compounds with MC4R barr agon; U2OS PathHunter beta-arrestin, beta-gal luminescence; percent of deltorphin B response, DMSO zero; 2,400 tested, 5.8% active;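 active = mean activation across replicates exceeds the hit threshold derived in the earlier primary screen, cut at about 18% in these data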
Target sequence (P35372 whole entry, looked up): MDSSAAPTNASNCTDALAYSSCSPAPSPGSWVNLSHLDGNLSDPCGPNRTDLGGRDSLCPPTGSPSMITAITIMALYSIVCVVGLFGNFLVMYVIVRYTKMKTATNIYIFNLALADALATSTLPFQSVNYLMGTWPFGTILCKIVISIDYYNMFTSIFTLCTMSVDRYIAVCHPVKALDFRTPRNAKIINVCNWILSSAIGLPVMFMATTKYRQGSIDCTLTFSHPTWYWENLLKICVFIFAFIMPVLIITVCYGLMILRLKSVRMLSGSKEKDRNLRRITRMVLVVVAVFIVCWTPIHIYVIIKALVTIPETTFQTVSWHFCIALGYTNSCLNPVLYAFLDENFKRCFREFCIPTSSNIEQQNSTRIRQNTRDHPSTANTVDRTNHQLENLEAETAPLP
Target sequence (P41143 whole entry, looked up): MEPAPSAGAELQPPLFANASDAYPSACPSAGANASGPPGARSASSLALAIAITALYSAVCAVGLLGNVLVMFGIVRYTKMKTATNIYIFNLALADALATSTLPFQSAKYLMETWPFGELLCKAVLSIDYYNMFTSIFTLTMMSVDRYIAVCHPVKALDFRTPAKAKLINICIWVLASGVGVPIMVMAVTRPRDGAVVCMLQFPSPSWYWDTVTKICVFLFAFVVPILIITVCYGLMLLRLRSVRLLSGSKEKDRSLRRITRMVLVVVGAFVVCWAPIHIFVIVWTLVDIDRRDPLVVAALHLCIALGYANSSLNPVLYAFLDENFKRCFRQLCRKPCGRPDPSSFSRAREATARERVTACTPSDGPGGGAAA
Large screens that a line does not name were inactive (follow-up assays come after a bar, where shown). Sampled rows, rich in hits. Any-hit rate of the full collection: about 2.3%.

CC(C)c1c(C(=O)N/N=C/c2ccco2)nnn1-c1nonc1N	none
Cc1ccccc1OCC(=O)N/N=C/c1cn(Cc2ccccc2)c2ccccc12	MC4R barr agon 33.0 | MC4R barr ag 12.1 | MOR-DOR barr ag inactive
CCOC(=O)c1c[nH]c2ccc3ccccc3c2c1=O	none
Nc1ccc(-c2cc(NC=O)c3ncc(-c4cccc(C(F)(F)F)c4)n3c2)cn1	MC4R barr agon 11 | MC4R barr ag inactive | MOR-DOR barr ag inactive
CCOC(=O)c1c(C)n(-c2ccc(C)cc2)c2ccc(OCC(O)CNCC3CCCO3)cc12 (stereo unspecified)	MC4R barr agon 13 (no result: MsrA inh) | MC4R barr ag 17 | MOR-DOR barr ag inactive
Cn1cc(C(=O)C(=O)NCCc2ccccc2)c2ccccc21	none
COC(=O)/C=C1\OCc2cc(OC)c(OC)cc21	none (no result: MC4R barr agon, MC4R antagonist, MsrA act)
O=C(CSc1nnnn1-c1ccc(F)cc1)NCc1cccs1	none
CCN1CCC(O)(/C=C/c2ccc(C(C)C)cc2)C(C(=O)/C=C/c2ccc(C(C)C)cc2)C1 (stereo unspecified)	MC4R barr agon 11.7 | MC4R barr ag 17.4 | MOR-DOR barr ag inactive
CC1(C)CC[C@]2(CO)CC[C@]3(C)C(=CCC4[C@@]5(C)CC[C@H](O)[C@@](C)(CO)C5CC[C@]43C)[C@@H]2C1 (stereo partly specified)	MC4R barr agon 11 | MC4R barr ag 15 | MOR-DOR barr ag inactive
COc1cc2c(cc1OC)C(C(=O)N1CCCC1)C(c1ccccc1F)N(C)C2=O (stereo unspecified)	none
CC(OC(=O)c1ccc(Cl)nc1)C(=O)Nc1ccc(S(=O)(=O)N2CCCC2)cc1 (stereo unspecified)	none
CC1(C)C[C@H](O)[C@]2(CO)[C@H](O)C[C@]3(C)C(=CCC4[C@@]5(C)CC[C@H](O)C(C)(C)C5CC[C@]43C)[C@@H]2C1 (stereo partly specified)	MC4R barr agon 19 | MC4R barr ag 25 | MOR-DOR barr ag 21
COC(=O)c1sc(-c2ccccc2)cc1NC(=O)c1ccccc1	none
CC1O[C@@H](OC2C(COC3OC(CO)C(O)[C@H](O)C3O)OC(OC3CC[C@]4(C)C(CC[C@@]5(C)[C@@H]4CC=C4[C@@H]6CC(C)(C)CC[C@]6(CO)C(O)C[C@]45C)C3(C)C)C(O)C2O)C(O)C(O)C1O (stereo partly specified)	none
O=C(NC(c1ccc2c(c1)OCO2)c1ccccn1)C1CCN(CCOc2ccc(Cl)cc2Cl)CC1 (stereo unspecified)	none
COc1ccc(C(C(=O)c2ccccc2)c2ccccc2)cc1 (stereo unspecified)	none (no result: MC4R barr agon, MC4R antagonist, MsrA act)
O=C(NC1CCS(=O)(=O)C1)c1cccc(S(=O)(=O)N2CCOCC2)c1 (stereo unspecified)	none
O=C(Nc1cccc(NC(=S)NC(=O)c2cccs2)c1)c1ccccc1	MC4R barr agon 11.8 | MC4R barr ag 18.6 | MOR-DOR barr ag inactive
Cn1c(/C(C#N)=C(\O)CN2CCN(Cc3ccccc3)CC2)nc2ccccc21	none
COc1ccc(C(=O)NCC(=O)OCCCOC(=O)CNC(=O)c2ccc(OC)c(OC)c2)cc1OC	none
C=CCc1cccc2cc(C(=O)O)c(=O)oc12	none
Cc1c(C(C)(C)O)[nH]c2ccc(C(F)(F)F)cc12	none
O=C(NC(c1ccc(F)cc1)c1ccc2ccccc2n1)C1CCN(CCOc2ccc(Cl)cc2Cl)CC1 (stereo unspecified)	MC4R barr agon 18 | MC4R barr ag 12 | MOR-DOR barr ag inactive
O=C1NC[C@@H](Cc2cccc3ccccc23)N(CCc2cccc(F)c2)C1=O	none (no result: MC4R barr agon, MC4R antagonist)
COc1ccc(F)cc1-c1cc(NC(C)=O)c2ncc(-c3cc(OC)c(OC)c(OC)c3)n2c1	MC4R barr agon 10.7 | MC4R barr ag 9.7 | MOR-DOR barr ag inactive
CC(=O)N(NC(N)=O)C(C)CC(=O)C1C(C)C=CCC1(C)C (stereo unspecified)	none
Cn1c(N)c(C(=O)COC(=O)CC(NC(N)=O)c2ccc(Cl)cc2)c(=O)n(C)c1=O (stereo unspecified)	none
COc1ccc(CCNC(=O)COc2ccc(-c3ccc(C#N)cc3)cc2)cc1	MC4R barr agon 19 | MC4R barr ag inactive | MOR-DOR barr ag 28
COc1ccc(-c2ccc(-c3nnn(CC(=O)N4CCOCC4)n3)cc2)cc1	none
O=C(NC(=S)Nc1ccc(S(=O)(=O)N2CCCCCC2)cc1)c1cccs1	MC4R barr agon 12.8 | MC4R barr ag 9.4 | MOR-DOR barr ag inactive
O=C(NC(c1ccc(Cl)cc1)c1ccccn1)C1CCN(CCOc2ccc(Cl)cc2Cl)CC1 (stereo unspecified)	MC4R barr agon 18 | MC4R barr ag 24 | MOR-DOR barr ag inactive
COC(=O)c1ccccc1NC(=O)c1cccc(NC(=O)CSCc2ccccc2)c1C	MC4R barr agon 18 | MC4R barr ag inactive | MOR-DOR barr ag inactive
CC(C)(C)c1nc2c(C#N)c(-c3ccc(Cl)cc3)ccn2n1	none
COc1ccc(OCC(O)CN2CCN(c3ccc(Cl)cc3)CC2)cc1 (stereo unspecified)	MC4R barr agon 11 | MC4R barr ag inactive | MOR-DOR barr ag inactive
O=C(O)c1cccnc1SCc1cn2cc(Cl)ccc2n1	none
CCCCN(C)C(=O)c1cn(CC)c2nc(C)ccc2c1=O	none
COc1ccc(C2=Nn3c(nnc3-c3ccccc3C(F)(F)F)SC2)cc1OC1CCOC1 (stereo unspecified)	none
Cc1cc(NC(=O)c2cncc(Br)c2)ccc1NC(=O)c1cc2ccccc2o1	MC4R barr agon 10 | MC4R barr ag 17 | MOR-DOR barr ag inactive
Cc1cc(C)c2nc(N3CCCN(C(=O)c4ccco4)CC3)c(C#N)cc2c1	none
CCC(=O)N(Cc1ccco1)c1nc(-c2cc(OC)ccc2OC)cs1	MC4R barr agon 9.7 | MC4R barr ag 9.1 | MOR-DOR barr ag inactive
CC(OC(=O)c1oc2ccccc2c1CSC1CCCCC1)C(=O)NC(N)=O (stereo unspecified)	none
COc1ccccc1NC(=S)NC(=O)c1ccc(-c2ccc(Cl)cc2)o1	MC4R barr agon 19.6 | MC4R barr ag inactive | MOR-DOR barr ag inactive
O=[N+]([O-])c1ccc2c(c1N1CCCCC1)=NC1(CCCCC1)[N+]=2[O-]	none
O=C(NC(=S)Nc1cccc(NC(=O)c2ccccc2Cl)c1)c1cccs1	MC4R barr agon 14.2 | MC4R barr ag inactive | MOR-DOR barr ag inactive
COc1ccc(C(=O)Nc2cc(Cl)ccc2OC(=O)c2ccc(OC)cc2)cc1	MC4R barr agon 14 (no result: MsrA inh) | MC4R barr ag inactive | MOR-DOR barr ag inactive
Cc1ccc(NC(=O)CCN2C(=O)c3cccc4cccc(c34)C2=O)cc1	MC4R barr agon 19.3 | MC4R barr ag inactive | MOR-DOR barr ag inactive
CC1(C)CC(=O)C=C(c2cc3ccccc3s2)C1	none
CCN(CC)c1ccc(/C=N/NC(=O)CNC(=O)c2ccc3c(c2)OCCO3)cc1	none
O=Nc1c2cc3ccccc3[nH]c-2c2ccccc12	MC4R barr agon 10.3 | MC4R barr ag inactive | MOR-DOR barr ag inactive
O=C(NC(c1ccc(Cl)cc1)c1cccnc1)C1CCN(CCOc2ccc(Cl)cc2Cl)CC1 (stereo unspecified)	MC4R barr agon 18 | MC4R barr ag 30 | MOR-DOR barr ag inactive
OCCN(CCO)c1ccc(C(c2ccccc2Cl)c2ccc(N(CCO)CCO)cc2Cl)c(Cl)c1	MC4R barr agon 14 (no result: MsrA inh) | MC4R barr ag 9.6 | MOR-DOR barr ag inactive
